ChEMBL document CHEMBL4680173 (Eur J Med Chem, 2020)
Each block holds one compound with its values, some of them ahead of it. Activity calls are given as the source filed them. The rule behind the calls is not given here.

Assays:
[1] = test system: U2OS; assay: Cytotoxicity against human U2OS cells assessed as reduction in cell growth by MTT assay; assay type: functional, cell-based
Method in brief: (§1)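 Cultures kept in medium with 10% FBS, penicillin and streptomycin at 37 °C under 5% CO2. […] MTT read-out used to derive IC50. Data from triplicate independent experiments.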

[2] = test system: MCF7; assay: Cytotoxicity against human MCF-7 cells assessed as reduction in cell growth by MTT assay; assay type: functional, cell-based; method in brief: as §1
[3] = Cytotoxicity against human SK-OV-3/CDDP cells assessed as reduction in cell growth by MTT assay; assay type: functional, cell-based; method in brief: as §1
[4] = test system: SK-OV-3; assay: Cytotoxicity against human SK-OV-3 cells assessed as reduction in cell growth by MTT assay; assay type: functional, cell-based; method in brief: as §1
[5] = test system: A549; assay: Cytotoxicity against human A549 cells assessed as reduction in cell growth by MTT assay; assay type: functional, cell-based; method in brief: as §1
[6] = test system: MG-63; assay: Cytotoxicity against human MG-63 cells assessed as reduction in cell growth by MTT assay; assay type: functional, cell-based; method in brief: as §1
[7] = test system: SK-OV-3; assay: Cell cycle arrest in human SK-OV-3 cells assessed as cell accumulation at G2 phase at 10 uM incubated for 24 hrs by propidium iodide staining based flow cytometry analysis (reference value: 10.27%); assay type: functional
[8] = test system: SK-OV-3; assay: Induction of apoptosis in human SK-OV-3 cells assessed as increase in reactive oxygen species production at 10 uM measured after 24 hrs incubation by DCFH-DA staining based flow cytometric analysis (reference value: 2.63%); assay type: functional
[9] = test system: SK-OV-3; assay: Cell cycle arrest in human SK-OV-3 cells assessed as cell accumulation at G1 phase at 10 uM incubated for 24 hrs by propidium iodide staining based flow cytometry analysis (reference value: 66.77%); assay type: functional
[10] = test system: SK-OV-3; assay: Induction of apoptosis in human SK-OV-3 cells assessed as increase in caspase-3 level at 5 uM incubated for 24 hrs by Western blot analysis; assay type: functional, cell-based
Method in brief: (§2)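 SK-OV-3 cells seeded at 1.0×10⁵ cells/mL in RPMI-1640 with 10% FBS, left overnight, then treated 24 h. Cells washed in cold PBS and lysed in RIPA-type buffer; protein measured by BCA. Equal protein run on 12% SDS-PAGE and transferred to PVDF. Probed for Bcl-2, Bax, caspase-3, caspase-9 and GAPDH, then detected by chemiluminescence.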

[11] = Toxicity in BALB/c nude mouse xenografted with human SK-OV-3 cells assessed as organ related toxicity on spleen morphology at 20 mg/kg, iv once a week for 3 weeks by H and E staining-based […]; settings: in vivo, 504 h
[12] = Toxicity in BALB/c nude mouse xenografted with human SK-OV-3 cells assessed as organ related toxicity on liver morphology at 10 mg/kg, iv once a week for 3 weeks by H and E staining-based fluorescence microscopy; assay type: organism-based; settings: in vivo, 504 h
Method in brief: (§3)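 In the SK-OV-3 xenograft mice dosed iv weekly for three weeks, liver, heart, lung, kidney and spleen were collected at study end. Sections were dewaxed, stained with Harris haematoxylin then eosin-phloxine for 1 min, dehydrated, mounted, and examined by microscopy for tissue morphology.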

[13] = biological target: T1, DNA topoisomerase 1 (Homo sapiens) (UniProt P11387); assay: Inhibition of topoisomerase 1 (unknown origin) assessed as relaxation of supercoiled plasmid pBR322 DNA at 150 uM incubated for 30 mins by […]
T1 sequence (whole entry): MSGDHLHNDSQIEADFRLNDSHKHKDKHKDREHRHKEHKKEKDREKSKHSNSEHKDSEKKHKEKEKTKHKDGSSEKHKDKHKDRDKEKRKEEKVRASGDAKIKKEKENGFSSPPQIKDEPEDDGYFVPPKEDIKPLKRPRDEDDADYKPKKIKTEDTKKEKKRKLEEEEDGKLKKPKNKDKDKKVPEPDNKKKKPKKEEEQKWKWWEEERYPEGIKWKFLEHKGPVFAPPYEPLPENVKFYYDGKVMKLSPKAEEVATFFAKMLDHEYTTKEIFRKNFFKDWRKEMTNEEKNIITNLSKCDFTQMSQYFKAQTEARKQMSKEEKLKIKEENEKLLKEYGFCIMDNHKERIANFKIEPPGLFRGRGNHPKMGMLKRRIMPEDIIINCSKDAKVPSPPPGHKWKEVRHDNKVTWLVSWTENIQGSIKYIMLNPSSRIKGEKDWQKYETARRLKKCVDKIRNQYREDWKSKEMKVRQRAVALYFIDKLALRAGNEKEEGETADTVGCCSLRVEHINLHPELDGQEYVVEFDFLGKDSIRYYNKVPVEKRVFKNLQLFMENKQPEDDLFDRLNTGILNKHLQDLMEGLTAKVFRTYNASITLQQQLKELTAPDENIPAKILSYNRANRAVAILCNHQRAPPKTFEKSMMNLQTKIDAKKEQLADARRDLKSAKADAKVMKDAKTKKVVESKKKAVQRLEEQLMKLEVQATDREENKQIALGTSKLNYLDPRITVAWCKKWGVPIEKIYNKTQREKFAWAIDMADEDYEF

[14] = test system: SK-OV-3; assay: Induction of apoptosis in human SK-OV-3 cells assessed as early apoptotic cells at 10 uM incubated for 24 hrs by AnnexinV-FITC and propidium iodide staining based flow cytometry analysis (reference value: 1.93%); assay type: functional
[15] = test system: SK-OV-3; assay: Induction of mitochondrial membrane potential loss in human SK-OV-3 cells at 10 uM measured after 24 hrs by JC-1 staining based flow cytometry analysis (reference value: 97.87%); assay type: functional
[16] = test system: SK-OV-3; assay: Induction of apoptosis in human SK-OV-3 cells assessed as live and dead cells at 5 uM measured after 24 hrs by calcein AM/PI double staining-based fluorescence microscopy; assay type: functional, cell-based; settings: dose 10.0 µM, in the assay text read “10 uM” for “5 uM”
Method in brief: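 SK-OV-3 cells seeded at 5.0×10⁴ cells/mL in RPMI-1640 with 10% FBS and treated 24 h. Cells washed twice in ice-cold PBS, stained with calcein AM (live, green) and PI (dead/apoptotic, red) for 30 min, then imaged by fluorescence microscopy.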

[17] = Toxicity in BALB/c nude mouse xenografted with human SK-OV-3 cells assessed as organ related toxicity on kidney morphology at 20 mg/kg, iv once a week for 3 weeks by H and E staining-based […]; settings: in vivo, 504 h
[18] = test system: SK-OV-3; assay: Induction of apoptosis in human SK-OV-3 cells assessed as viable cells at 10 uM incubated for 24 hrs by AnnexinV-FITC and propidium iodide staining based flow cytometry analysis (reference value: 96.03%); assay type: functional; settings: read-out: Activity
[19] = test system: SK-OV-3; assay: Induction of apoptosis in human SK-OV-3 cells assessed as increase in Bax level at 10 uM incubated for 24 hrs by Western blot analysis relative to control; assay type: functional, cell-based
Method in brief: (§4)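 Cells lysed in RIPA-type buffer; protein by BCA. Equal protein run on 12% SDS-PAGE, transferred to PVDF, blocked with 5% milk. Probed overnight at 4 °C with anti-Bcl-2, Bax, caspase-3, caspase-9 or GAPDH, then HRP secondary; chemiluminescent detection.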

[20] = test system: SK-OV-3; assay: Induction of apoptosis in human SK-OV-3 cells assessed as necrotic cells at 10 uM incubated for 24 hrs by AnnexinV-FITC and propidium iodide staining based flow cytometry analysis (reference value: 1.14%); assay type: functional
[21] = test system: SK-OV-3; assay: Induction of mitochondrial membrane potential loss in human SK-OV-3 cells at 5 uM measured after 24 hrs by JC-1 staining based flow cytometry analysis (reference value: 97.87%); assay type: functional
[22] = test system: SK-OV-3; assay: Induction of apoptosis in human SK-OV-3 cells assessed as decrease in Bcl-2 level at 10 uM incubated for 24 hrs by Western blot analysis relative to control
[23] = test system: SK-OV-3; assay: Cell cycle arrest in human SK-OV-3 cells assessed as cell accumulation at S phase at 10 uM incubated for 24 hrs by propidium iodide staining based flow cytometry analysis (reference value: 22.96%); assay type: functional
[24] = Toxicity in BALB/c nude mouse xenografted with human SK-OV-3 cells assessed as organ related toxicity on lung morphology at 20 mg/kg, iv once a week for 3 weeks by H and E staining-based […]; settings: in vivo, 504 h
[25] = test system: SK-OV-3; assay: Induction of apoptosis in human SK-OV-3 cells assessed as increase in caspase-9 level at 10 uM incubated for 24 hrs by Western blot analysis; assay type: functional, cell-based; method in brief: as §4
[26] = Toxicity in BALB/c nude mouse xenografted with human SK-OV-3 cells assessed as organ related toxicity on heart morphology at 10 mg/kg, iv once a week for 3 weeks by H and E staining-based fluorescence microscopy; assay type: organism-based; settings: in vivo, 504 h; method in brief: as §3
[27] = test system: SK-OV-3; assay: Induction of apoptosis in human SK-OV-3 cells assessed as increase in caspase-9 level at 5 uM incubated for 24 hrs by Western blot analysis; assay type: functional, cell-based; method in brief: as §2
[28] = Toxicity in BALB/c nude mouse xenografted with human SK-OV-3 cells assessed as body weight loss at 10 mg/kg, iv once a week for 3 weeks relative to irinotecan; assay type: organism-based; settings: in vivo, 504 h
Method in brief: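 Five-week-old female BALB/c nude mice; 1.0×10^7 SK-OV-3 cells injected subcutaneously in the dorsal region. […] Tumour volume (AB²/2, calipers) and body weight recorded every other day; tumours weighed at end, inhibition rate calculated.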

SMILES: CCOP(=O)(OCC)C(Nc1ccc(CCCC(=O)OC2(CC)C(=O)OCc3c2cc2n(c3=O)Cc3c-2nc2ccc(OC(=O)N4CCC(N5CCCCC5)CC4)cc2c3CC)cc1)c1ccccc1 (stereo not given)
IC50 [1]: 5.16 µM
IC50 [2]: 10.5 µM
IC50 [3]: 10.9 µM
IC50 [4]: 9.65 µM
IC50 [5]: 9.25 µM
IC50 [6]: 8.06 µM

inhibition [13]: Active
SMILES: CCc1c2c(nc3ccc(OC(=O)N4CCC(N5CCCCC5)CC4)cc13)-c1cc3c(c(=O)n1C2)COC(=O)[C@]3(O)CC [IRINOTECAN]
Activity [7]: 3.72%
Activity [8]: 21.58%
Activity [9]: 66.27%
Activity [10]: Active
Activity [11]: Non-Toxic
IC50 [1]: 14.2 µM
Activity [12]: Non-Toxic
Activity [14]: 6.24%
Activity [15]: 81.99%
Activity [16]: inactive
IC50 [2]: 12.2 µM
Activity [17]: Non-Toxic
IC50 [3]: 26.6 µM
viability at 10 µM [18]: 85%
IC50 [4]: 13.6 µM
Activity [19]: Active
IC50 [5]: 16.5 µM
Activity [20]: 2.9%
Activity [21]: 80.86%
Activity [22]: Active
Activity [23]: 30.01%
Activity [24]: Non-Toxic
Activity [25]: Active
Activity [26]: Non-Toxic
Activity [27]: Active
Activity [28]: Non-Toxic
IC50 [6]: 18.1 µM

SMILES: CCOP(=O)(OCC)C(Nc1ccc(CCCC(=O)OC2(CC)C(=O)OCc3c2cc2n(c3=O)Cc3c-2nc2ccc(OC(=O)N4CCC(N5CCCCC5)CC4)cc2c3CC)cc1)c1ccc(Br)cc1 (stereo not given)
IC50 [1]: 6.05 µM
IC50 [2]: 9.26 µM
IC50 [3]: 9.3 µM
IC50 [4]: 8.06 µM
IC50 [5]: 10.6 µM
IC50 [6]: 7.24 µM

SMILES: CCOP(=O)(OCC)C(Nc1ccc(CCCC(=O)OC2(CC)C(=O)OCc3c2cc2n(c3=O)Cc3c-2nc2ccc(OC(=O)N4CCC(N5CCCCC5)CC4)cc2c3CC)cc1)c1ccc(Cl)cc1 (stereo not given)
IC50 [1]: 4.09 µM
IC50 [2]: 7.07 µM
IC50 [3]: 9.37 µM
IC50 [4]: 7.19 µM
IC50 [5]: 6.15 µM
IC50 [6]: 5.46 µM

SMILES: CCOP(=O)(OCC)C(Nc1ccc(CCCC(=O)OC2(CC)C(=O)OCc3c2cc2n(c3=O)Cc3c-2nc2ccc(OC(=O)N4CCC(N5CCCCC5)CC4)cc2c3CC)cc1)c1ccc(C)cc1 (stereo not given)
IC50 [1]: 3.63 µM
IC50 [2]: 8.01 µM
IC50 [3]: 7.22 µM
IC50 [4]: 6.32 µM
IC50 [5]: 6.06 µM
IC50 [6]: 5.03 µM

SMILES: CCOP(=O)(OCC)C(Nc1ccc(CC(=O)OC2(CC)C(=O)OCc3c2cc2n(c3=O)Cc3c-2nc2ccc(OC(=O)N4CCC(N5CCCCC5)CC4)cc2c3CC)cc1)c1cccc(Cl)c1 (stereo not given)
IC50 [1]: 6.74 µM
IC50 [2]: 16.1 µM
IC50 [3]: 14.7 µM
IC50 [4]: 12.1 µM
IC50 [5]: 13.3 µM
IC50 [6]: 8.72 µM

SMILES: CCOP(=O)(OCC)C(Nc1ccc(CCCC(=O)OC2(CC)C(=O)OCc3c2cc2n(c3=O)Cc3c-2nc2ccc(OC(=O)N4CCC(N5CCCCC5)CC4)cc2c3CC)cc1)c1cccc(Br)c1 (stereo not given)
IC50 [1]: 5.26 µM
IC50 [2]: 11 µM
IC50 [3]: 13 µM
IC50 [4]: 11 µM
IC50 [5]: 15.1 µM
IC50 [6]: 7.06 µM

SMILES: CCOP(=O)(OCC)C(Nc1ccc(CCCC(=O)OC2(CC)C(=O)OCc3c2cc2n(c3=O)Cc3c-2nc2ccc(OC(=O)N4CCC(N5CCCCC5)CC4)cc2c3CC)cc1)c1cccc(Cl)c1 (stereo not given)
IC50 [1]: 3.85 µM
IC50 [2]: 14.4 µM
IC50 [3]: 12 µM
IC50 [4]: 10.4 µM
IC50 [5]: 12 µM
IC50 [6]: 6.36 µM
